Measured values from paper PMC11256359 (Biochemistry, 2024).
Positions count from the first letter of the chain named.

What was measured:
Format in all cases: binding
[1] = biological target: T1, hOTC (human ornithine transcarbamylase) (Homo sapiens, UniProt P00480); test: microscale thermophoresis, label-free
T1 sequence (P00480 33-354): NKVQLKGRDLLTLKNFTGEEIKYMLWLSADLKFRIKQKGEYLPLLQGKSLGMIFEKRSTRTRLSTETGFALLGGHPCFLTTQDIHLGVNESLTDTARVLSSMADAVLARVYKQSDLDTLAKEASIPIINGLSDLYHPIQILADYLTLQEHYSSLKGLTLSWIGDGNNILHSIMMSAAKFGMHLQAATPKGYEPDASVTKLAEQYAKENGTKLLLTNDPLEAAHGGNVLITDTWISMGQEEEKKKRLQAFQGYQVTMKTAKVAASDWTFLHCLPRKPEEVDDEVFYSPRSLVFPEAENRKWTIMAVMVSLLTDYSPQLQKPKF

[2] = biological target: T2, hOTC (human ornithine transcarbamylase) (Homo sapiens, UniProt P00480, C303A); test: microscale thermophoresis, label-free
T2 sequence (P00480 33-354 C303A): T1 sequence (P00480 33-354) with C271A
Method in brief: (§1)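 His-tagged human OTC (WT or variants) expressed in BL21(DE3) Tuner cells with pGro7 chaperones and purified by one-step nickel chromatography. Ligand: substrate CP, serially diluted. Protein was diluted to 500 nM in 50 mM HEPES, 150 mM NaCl, 0.05% Tween, 2 mM EDTA, then mixed with CP to 250 nM final. Incubated ≥5 min at room temperature. Kd was measured by label-free MST on intrinsic tryptophan fluorescence.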

[3] = biological target: T3, hOTC (human ornithine transcarbamylase) (Homo sapiens, UniProt P00480, D263A); test: microscale thermophoresis, label-free
T3 sequence (P00480 33-354 D263A): T1 sequence (P00480 33-354) with D231A
Method in brief: as §1

[4] = biological target: T4, hOTC (human ornithine transcarbamylase) (Homo sapiens, UniProt P00480, H107N); test: microscale thermophoresis, label-free
T4 sequence (P00480 33-354 H107N): T1 sequence (P00480 33-354) with H75N
Method in brief: as §1

[5] = biological target: T5, hOTC (human ornithine transcarbamylase) (Homo sapiens, UniProt P00480, D263N); test: microscale thermophoresis, label-free
T5 sequence (P00480 33-354 D263N): T1 sequence (P00480 33-354) with D231N
Method in brief: as §1

[6] = biological target: T6, hOTC (human ornithine transcarbamylase) (Homo sapiens, UniProt P00480, H302L); test: microscale thermophoresis, label-free
T6 sequence (P00480 33-354 H302L): T1 sequence (P00480 33-354) with H270L
Method in brief: as §1

[7] = biological target: T1, hOTC (human ornithine transcarbamylase); test: thermal shift assay; settings: 10 mM L-norvaline with carbamoyl phosphate present; 4 µM enzyme; storage buffer

Row | SMILES | Kd [1] [nM] | Kd [2] [nM] | Kd [3] [nM] | Kd [4] [nM] | Kd [5] [nM] | Kd [6] [nM] | Tm increase relative to CP alone [7] [°C]
1 | NC(=O)OP(=O)(O)O [CP, carbamoyl phosphate] | 230 | 190 | 430 | 25000 | 320 | 110000 | –
2 | CCC[C@H](N)C(=O)O [NVA, L-norvaline] | – | – | – | – | – | – | 2
